We go through seven compounds from publication PMC7883929 (Molecular Vision, 2021).

Entries after “also recorded” stand apart in the source; their conditions may differ. Read-outs that look alike come from different tables or passages of the source.

The subject of one experiment is hTM-80 cells. Briefly: Superoxide dismutase activity assay. The experiment is classed as cell-based, human. Particulars: 100 µM, overnight/24 h.
For a further experiment, the system named is normotensive rat eyes. Briefly: IOP measurement in normotensive Sprague Dawley rats. Conditions: Travoprost 0.004% single eye drop, 6 h time point only. The experiment is classed as in vivo. The procedure, abridged:
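Adult (10-week) female Sprague Dawley rats, n = 3/group, housed under dim light (90 lux) and dosed under a masked protocol. Each received a single 30 µl topical drop in PBS: saline vehicle, 0.004% travoprost positive control, or test compound. IOP was read by TonoLab rebound tonometry at 0, 3, 6, 24, 48 and 72 h. The contralateral eye served as control. Dosing was repeated three times per rat after 7-day washouts. Rank-sum test, mean ± SEM.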

For experiment [1] the following is noted: cited from earlier work.
The subject of experiment [2] is laser-induced glaucoma model in monkeys. Particulars: at 6 h, cited from earlier work.

As for `CC1(C)CC(N)CC(C)(C)N1[O]` [SA-3, 4-amino TEMPOL], the “SOD enzyme level (in words)” value in the experiment with hTM-80 cells is listed as “the effect was comparable to that of a standard SOD mimetic SA-3 compound”. The compound `CC(C)OC(=O)CCC/C=C\C[C@@H]1[C@@H](/C=C/[C@@H](O)COc2cccc(C(F)(F)F)c2)[C@H](O)C[C@@H]1O` [Travoprost] displayed an IOP lowering with normotensive rat eyes of 14%. For `CC(C)OC(=O)CCC/C=C\C[C@@H]1[C@@H](CC[C@@H](O)CCc2ccccc2)[C@H](O)C[C@@H]1O` [latanoprost], the IOP-lowering ability in experiment [1] is reported as −7.7 mm/Hg. For `O=C(CCC/C=C\C[C@@H]1[C@@H](CC[C@@H](O)CCc2ccccc2)[C@H](O)C[C@@H]1O)OCCCCO[N+](=O)[O-]` [LBN, Latanoprostene bunod], the IOP-lowering ability in experiment [1] is recorded as −9.0 mm/Hg.

As for `O=[N+]([O-])OCC(CO[N+](=O)[O-])O[N+](=O)[O-]` [GTN, glyceryl trinitrate], in experiment [2] (dose 500 µg), the IOP lowering is recorded as 13%. In the case of `[NH-]c1c[n+](N2CCOCC2)no1` [SIN-1, Linsidomine], the “SOD enzyme level (in words)” value with hTM-80 cells is reported as “did not increase the SOD enzyme; also recorded: did not increase the SOD level”. As for `CC1(C)CC(O[N+](=O)[O-])CC(C)(C)N1[O]` [4-nitro-TEMPOL], in experiment [2] (dose 150 µg/eye drop), the IOP lowering was 20%.
